Experimental data taken from ChEMBL document CHEMBL3351863, “Optimization of 2-phenyl-pyrimidine-4-carboxamides towards potent, orally bioavailable and selective P2Y(12) antagonists for inhibition of platelet aggregation” (Bioorg Med Chem Lett, 2014).

Key:
Platelet [1] = assay: Inhibition of ADP-induced platelet aggregation in human platelet rich plasma assessed as remaining activity at 500 nM by in-vitro light transmission aggregometry assay; format: functional
Method in brief: (§1)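 Light transmission aggregometry in human platelet-rich plasma; compound incubated, aggregation triggered with 3 µM ADP; remaining activity (RA) recorded at a single compound level (1000, 500 or 100 nM).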

Platelet [2] = assay: Inhibition of ADP-induced platelet aggregation in human platelet rich plasma assessed as remaining activity at 100 nM by in-vitro light transmission aggregometry assay; format: functional; method in brief: as §1
Platelet [3] = assay: Inhibition of ADP-induced platelet aggregation in human platelet rich plasma by in-vitro light transmission aggregometry assay; format: functional; settings: Homo sapiens, Platelet, Plasma
Method in brief: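 Human platelet-rich plasma incubated with compound, aggregation induced by 3 µM ADP and read by light transmission aggregometry; IC₅₀ derived from concentration–response curve.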

[4] = Potency shift, ratio of IC50 for inhibition of ADP-induced platelet aggregation in human platelet rich plasma to IC50 for displacement of [3H]-2-methyl-thio-adenosine 5'-diphosphate from human recombinant P2Y12 expressed in CHO cell membranes
[5] = Solubility in neutral pH; format: physicochemical
[6] = Solubility in basic pH; format: physicochemical
Cytochrome P450 3A4 [7] = biological target: T1, Cytochrome P450 3A4 (Homo sapiens, UniProt P08684); assay: Inhibition of CYP3A4 in human liver microsomes assessed as reduction in midazolam 1'-hydroxylation; format: ADME
Cytochrome P450 3A4 [8] = biological target: T1, Cytochrome P450 3A4; assay: Inhibition of CYP3A4 in human liver microsomes assessed as reduction in testosterone 6beta-hydroxylation; format: ADME
Cytochrome P450 2D6 = Cytochrome P450 2D6 (Homo sapiens, UniProt P10635); assay: Inhibition of CYP2D6 in human liver microsomes assessed as reduction in dextromethorphan-O demethylation; format: ADME
Cytochrome P450 2C9 = Cytochrome P450 2C9 (Homo sapiens, UniProt P11712); assay: Inhibition of CYP2C9 in human liver microsomes assessed as reduction in diclofenac 4'-hydroxylation; format: ADME
Liver microsome [9] = assay: Metabolic stability assay in human liver microsomes assessed as parent drug disappearance at 1 uM after 20 mins by HPLC and mass spectrometry method; format: ADME
Liver microsome [10] = assay: Metabolic stability assay in rat liver microsomes assessed as parent drug disappearance at 1 uM after 20 mins by HPLC and mass spectrometry method; format: ADME
[11] = biological target: Voltage-gated inwardly rectifying potassium channel KCNH2 (Homo sapiens, UniProt Q12809); assay: Inhibition of human ERG expressed in HEK cells by patch-clamp assay; format: cell-based; settings: hek293
Rattus norvegicus [12] = assay: AUC in Wistar rat at 10 mg/kg, po; format: ADME, organism-based, Plasma; set-up: dose 10 mg/kg, route oral; settings: in vivo
Method in brief: (§2)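 Rats dosed by iv infusion at 1 mg/kg (n = 2) or orally at 10 mg/kg (n = 3); plasma levels measured, limit of quantification ca. 1 ng/mL.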

Rattus norvegicus [13] = assay: (§3) Cmax in Wistar rat at 10 mg/kg, po; format: ADME, organism-based; set-up: dose 10 mg/kg, route oral; settings: in vivo, BLD = below limit of detection; method in brief: as §2
P2Y purinoceptor 12 = P2Y purinoceptor 12 (Homo sapiens, UniProt Q9H244); assay: Displacement of [3H]-2-methyl-thio-adenosine 5'-diphosphate from human recombinant P2Y12 expressed in CHO cell membranes by scintillation counting method
Method in brief: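 CHO cells expressing recombinant P2Y₁₂ receptors, incubated with tritium-labeled 2-methyl-thio-adenosine 5'-diphosphate plus test compound; IC₅₀ from displacement curves, each point in triplicate; reference compound run with every compound set, and set re-analyzed if its IC₅₀ fell outside pre-set 95% confidence interval.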

[14] = Protein binding in human plasma; format: ADME, cell-free; settings: read-out: PPB (converted)
[15] = Volume of distribution at steady state in Wistar rat at 1 mg/kg, iv or 10 mg/kg, po; format: ADME, organism-based; settings: in vivo, read-out: Vdss; method in brief: as §2
[16] = Half life in Wistar rat at 1 mg/kg, iv or 10 mg/kg, po; format: ADME, organism-based; settings: in vivo; method in brief: as §2
[17] = as §3; format: ADME, organism-based; set-up: dose 10 mg/kg, route oral; settings: Wistar, in vivo; method in brief: as §2
Rattus norvegicus [18] = assay: Oral bioavailability in Wistar rat at 10 mg/kg; format: ADME, organism-based; settings: in vivo; method in brief: as §2

T1 sequence (P08684 whole entry): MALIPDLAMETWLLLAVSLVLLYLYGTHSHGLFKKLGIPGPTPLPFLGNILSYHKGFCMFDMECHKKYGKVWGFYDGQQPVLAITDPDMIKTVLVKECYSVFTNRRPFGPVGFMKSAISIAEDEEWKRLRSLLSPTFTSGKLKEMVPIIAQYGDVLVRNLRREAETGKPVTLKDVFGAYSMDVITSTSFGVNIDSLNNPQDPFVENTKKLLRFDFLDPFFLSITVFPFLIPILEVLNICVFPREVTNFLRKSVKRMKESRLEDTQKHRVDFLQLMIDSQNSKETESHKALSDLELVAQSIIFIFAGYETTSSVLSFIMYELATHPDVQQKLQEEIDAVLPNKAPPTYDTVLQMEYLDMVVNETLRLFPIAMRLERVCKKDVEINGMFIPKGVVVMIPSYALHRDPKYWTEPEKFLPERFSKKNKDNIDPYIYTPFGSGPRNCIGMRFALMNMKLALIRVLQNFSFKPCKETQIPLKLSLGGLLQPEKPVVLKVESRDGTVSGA
Chain of Cytochrome P450 2C9 (P11712 whole entry): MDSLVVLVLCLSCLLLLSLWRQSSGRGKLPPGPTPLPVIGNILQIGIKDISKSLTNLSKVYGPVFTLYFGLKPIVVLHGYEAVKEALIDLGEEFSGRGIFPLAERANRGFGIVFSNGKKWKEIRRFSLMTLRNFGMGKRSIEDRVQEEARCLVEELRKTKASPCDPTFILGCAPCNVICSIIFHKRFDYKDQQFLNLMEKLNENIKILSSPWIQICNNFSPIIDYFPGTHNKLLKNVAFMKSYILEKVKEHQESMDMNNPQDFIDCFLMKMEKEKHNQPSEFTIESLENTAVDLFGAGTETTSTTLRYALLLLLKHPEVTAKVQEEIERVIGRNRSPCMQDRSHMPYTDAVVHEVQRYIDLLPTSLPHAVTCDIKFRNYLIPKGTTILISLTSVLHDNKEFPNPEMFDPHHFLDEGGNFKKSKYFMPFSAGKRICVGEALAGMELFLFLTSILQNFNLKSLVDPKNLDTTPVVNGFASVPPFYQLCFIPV
Chain of Cytochrome P450 2D6 (P10635 whole entry): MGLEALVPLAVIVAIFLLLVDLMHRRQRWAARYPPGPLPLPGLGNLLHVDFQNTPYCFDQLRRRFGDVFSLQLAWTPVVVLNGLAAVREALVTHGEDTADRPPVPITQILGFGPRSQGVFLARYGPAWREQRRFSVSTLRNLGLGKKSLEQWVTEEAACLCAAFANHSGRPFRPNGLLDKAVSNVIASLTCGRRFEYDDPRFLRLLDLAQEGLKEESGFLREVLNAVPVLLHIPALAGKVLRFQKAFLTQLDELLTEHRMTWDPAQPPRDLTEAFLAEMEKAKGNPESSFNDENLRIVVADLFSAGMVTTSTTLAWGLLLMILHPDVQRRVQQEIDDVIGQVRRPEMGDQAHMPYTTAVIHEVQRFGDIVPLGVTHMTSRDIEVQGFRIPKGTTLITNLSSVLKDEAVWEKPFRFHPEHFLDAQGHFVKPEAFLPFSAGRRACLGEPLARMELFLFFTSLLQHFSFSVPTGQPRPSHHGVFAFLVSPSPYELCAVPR
Chain of Voltage-gated inwardly rectifying potassium channel KCNH2 (Q12809 whole entry): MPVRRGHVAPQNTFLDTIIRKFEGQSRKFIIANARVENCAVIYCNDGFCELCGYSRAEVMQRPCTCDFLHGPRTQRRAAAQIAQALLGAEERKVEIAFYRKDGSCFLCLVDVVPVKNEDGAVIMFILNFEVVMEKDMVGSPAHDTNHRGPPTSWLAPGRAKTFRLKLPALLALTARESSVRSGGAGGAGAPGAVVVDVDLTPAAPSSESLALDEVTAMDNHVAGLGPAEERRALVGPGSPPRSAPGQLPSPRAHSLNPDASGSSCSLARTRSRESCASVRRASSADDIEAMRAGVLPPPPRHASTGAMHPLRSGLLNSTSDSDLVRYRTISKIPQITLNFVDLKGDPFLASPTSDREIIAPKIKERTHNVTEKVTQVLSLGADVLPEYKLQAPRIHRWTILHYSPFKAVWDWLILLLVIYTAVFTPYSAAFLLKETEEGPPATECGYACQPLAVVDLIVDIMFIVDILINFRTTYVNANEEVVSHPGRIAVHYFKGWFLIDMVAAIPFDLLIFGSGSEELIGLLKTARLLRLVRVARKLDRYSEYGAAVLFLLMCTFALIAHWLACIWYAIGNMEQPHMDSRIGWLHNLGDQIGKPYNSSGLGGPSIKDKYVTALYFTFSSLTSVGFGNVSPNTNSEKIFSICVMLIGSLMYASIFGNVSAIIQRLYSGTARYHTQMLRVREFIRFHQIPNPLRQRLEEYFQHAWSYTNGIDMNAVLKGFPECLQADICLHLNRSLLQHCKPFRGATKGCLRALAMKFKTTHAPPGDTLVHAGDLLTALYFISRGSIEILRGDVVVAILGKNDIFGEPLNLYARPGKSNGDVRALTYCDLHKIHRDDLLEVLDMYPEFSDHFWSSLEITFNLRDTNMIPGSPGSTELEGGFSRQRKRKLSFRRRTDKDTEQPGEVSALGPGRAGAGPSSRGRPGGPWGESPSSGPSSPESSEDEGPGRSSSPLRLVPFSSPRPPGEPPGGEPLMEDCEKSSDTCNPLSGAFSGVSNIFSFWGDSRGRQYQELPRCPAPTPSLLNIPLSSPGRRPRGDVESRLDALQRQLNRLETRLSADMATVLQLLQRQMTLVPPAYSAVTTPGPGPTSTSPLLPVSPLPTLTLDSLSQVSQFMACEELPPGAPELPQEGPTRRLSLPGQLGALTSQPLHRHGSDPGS
Chain of P2Y purinoceptor 12 (Q9H244 whole entry): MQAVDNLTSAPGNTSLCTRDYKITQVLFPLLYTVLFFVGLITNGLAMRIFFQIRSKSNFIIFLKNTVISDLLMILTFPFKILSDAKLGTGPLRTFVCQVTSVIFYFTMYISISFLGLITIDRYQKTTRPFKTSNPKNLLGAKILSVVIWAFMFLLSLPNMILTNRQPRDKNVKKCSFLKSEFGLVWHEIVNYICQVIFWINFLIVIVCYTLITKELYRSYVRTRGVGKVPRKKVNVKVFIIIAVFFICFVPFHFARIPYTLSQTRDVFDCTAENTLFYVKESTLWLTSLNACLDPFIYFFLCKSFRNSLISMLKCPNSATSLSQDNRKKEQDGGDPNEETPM

| SMILES | Activity (Platelet [1]) | Activity (Platelet [2]) | IC50 (Platelet [3]) | Ratio IC50 [4] | solubility [5] | solubility [6] | inhibition (INH) (Cytochrome P450 3A4 [7]) | inhibition (INH) (Cytochrome P450 3A4 [8]) | inhibition (INH) (Cytochrome P450 2D6) | inhibition (INH) (Cytochrome P450 2C9) | Stability (Liver microsome [9]) | Stability (Liver microsome [10]) | inhibition (INH) [11] | also measured |
| --- | --- | --- | --- | --- | --- | --- | --- | --- | --- | --- | --- | --- | --- | --- |
| CCOC(=O)N1CCN(C(=O)[C@H](CCC(=O)O)NC(=O)c2cc(-c3ccc[n+]([O-])c3)nc(-c3ccccc3)n2)CC1 | <30% | <70% | 0.126 µM | 0.98 | soluble | soluble | Not Active | Not Active | Not Active | Not Active | Stable | Stable | Not Active | AUC (Rattus norvegicus [12]; BLD = below limit of detection): BLD; Cmax (Rattus norvegicus [13]): BLD |
| CCOC(=O)N1CCN(C(=O)[C@H](CCC(=O)O)NC(=O)c2cc(NCCO)nc(-c3ccccc3)n2)CC1 | <30% | <70% | 0.114 µM | 0.67 | soluble | soluble | Not Active | Not Active | Not Active | Not Active | Stable | Stable | Not Active | IC50 (P2Y purinoceptor 12): 0.169 µM; fraction unbound [14]: 0.135; Vd [15]: 1 L/kg; half-life [16]: 12 min; AUC (Rattus norvegicus [12]): 8.44 nM·h; Cmax [17]: 17.5 nM; F (Rattus norvegicus [18]): 3% |
